# Data taken from ChEMBL document CHEMBL3286113, “New potent antibacterial oxazolidinone (MRX-I) with an improved class safety profile” (J Med Chem, 2014).
# Experiments:
# [1] = Cmax in fasted human at 600 mg, po administered as single dose; assay type: ADME, organism-based; parameters: dose 600 mg, route oral; conditions: in vivo
# Method in brief: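 Healthy volunteers (12; six of each sex) in a three-period Latin-square crossover. Each received single oral doses of 300, 600 and 900 mg under fasting conditions, with a 1-week washout between doses. Parameters from a noncompartmental model.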
# [2] = AUC (0 to infinity) in human at 900 mg, po administered as single dose at 30 mins post fat meal; assay type: ADME, organism-based; parameters: dose 900 mg, time infinity, route oral; conditions: plasma
# Method in brief: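 Crossover study in 12 subjects (6 of each gender). Each received a single oral 900 mg dose either fasting or 30 min after a fat-containing meal, and AUC0−inf was determined.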
# [3] = Elimination half life in human at 900 mg, po administered as single dose at 30 mins post fat meal; assay type: ADME, organism-based; conditions: in vivo, read-out: beta t1/2 (converted)
# Method in brief: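 Crossover study in 12 subjects (six of each sex). Each got a single oral 900 mg dose either fasted or 30 min after a fat-containing meal.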
# [4] = AUC (0 to 24 hrs) in human at 600 mg, po administered as single dose with meal measured on day 1; assay type: ADME, organism-based; parameters: time < 24 hr, dose 600 mg, route oral; conditions: plasma
# Method in brief: (§1)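 Randomized, double-blind, placebo-controlled multiple-dose study in 32 healthy subjects (half male, half female). Subjects took 28 oral doses of 600 or 800 mg over 15 days, each with a meal. A single dose was given on days 1 and 15 for full PK, and doses were given Q12h from day 2 to day 14. AUC0−24 was measured on days 1 and 15.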
# [5] = AUC (0 to 24 hrs) in human at 600 mg, po administered as single dose with meal measured on day 15; assay type: ADME, organism-based; parameters: time < 24 hr, dose 600 mg, route oral; conditions: plasma; method in brief: as §1
# Rattus norvegicus [6] = assay: Toxicity in female rat assessed as effect on hematocrit level at 20 mg/kg/day, po bid administered for 4 weeks (reference value: 39.08%); assay type: organism-based; parameters: route oral; conditions: in vivo, 672 h
# Rattus norvegicus [7] = assay: Toxicity in female rat assessed as effect on platelet count at 20 mg/kg/day, po bid administered for 4 weeks (reference value: 654.6 x 10^9/L); assay type: organism-based; parameters: route oral; conditions: in vivo, 672 h
# Rattus norvegicus [8] = assay: Toxicity in female rat assessed as effect on mean corpuscular hemoglobin level at 200 to 300 mg/kg/day, po bid administered for 4 weeks (reference value: 19.5 pg); assay type: organism-based; parameters: route oral; conditions: in vivo, 672 h
# Rattus norvegicus [9] = assay: Toxicity in female rat assessed as change in bone marrow at 200 to 300 mg/kg/day, po bid administered for 4 weeks; assay type: organism-based; parameters: route oral; conditions: in vivo, 672 h
# Method in brief: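 Rats given the drug orally twice daily for 4 weeks, 10 rats per gender per group. Doses were 20, 100 and 200/300 mg/kg/day, with the top dose raised from 200 to 300 on day 15. Linezolid comparator at 100 and 200 mg/kg/day. Followed by a 4-week recovery. Mortality, body weight, hematology and bone marrow examined. TK blood sampled on days 1, 14 and 28.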
# [10] = AUC (0 to 24 hrs) in female rat at 200 mg/kg/day, po bid administered for 4 weeks; assay type: ADME, organism-based; parameters: dose 200 mg/kg/day, time < 24 hr, route oral; conditions: plasma
# Method in brief: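 Repeat-dose toxicity study in rats (10/gender/group) dosed orally twice daily for 4 weeks, then a 4-week recovery period; the top dose was raised from 200 to 300 mg/kg/day on day 15. Blood was taken on days 1, 14 and 28 for toxicokinetics, and AUC0−24 was reported for females.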
# [11] = Tmax in fasted human at 300 mg, po administered as single dose; assay type: ADME, organism-based; conditions: in vivo
# Method in brief: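 Randomized single-dose, three-period Latin-square crossover in 12 healthy volunteers (six per gender), fasting. Single oral doses of 300, 600 and 900 mg were separated by a 1-week washout. PK parameters were derived by noncompartmental analysis.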
# [12] = system: Staphylococcus epidermidis; assay: Antibacterial activity against methicillin-sensitive Staphylococcus epidermidis; assay type: functional
# [13] = system: Staphylococcus haemolyticus; assay: Antibacterial activity against Staphylococcus haemolyticus; assay type: functional
# Streptococcus pneumoniae [14] = assay: Bactericidal activity against penicillin intermediate-sensitive Streptococcus pneumoniae; assay type: functional
# Streptococcus mitis = assay: Antibacterial activity against Streptococcus mitis; assay type: functional
# Staphylococcus aureus [15] = assay: Antibacterial activity against methicillin-sensitive Staphylococcus aureus ATCC 29213; assay type: functional
# Staphylococcus aureus [16] = assay: Antibacterial activity against methicillin-resistant Staphylococcus aureus isolate 0605; assay type: functional
# Streptococcus pneumoniae [17] = assay: Antibacterial activity against penicillin-resistant Streptococcus pneumoniae isolate 0613; assay type: functional
# Enterococcus faecalis [18] = assay: Antibacterial activity against vancomycin-sensitive Enterococcus faecalis ATCC 29212; assay type: functional
# Rattus norvegicus [19] = assay: Acute toxicity in rat administered as single dose; assay type: organism-based; conditions: in vivo
# Streptococcus pneumoniae [20] = assay: Antibacterial activity against penicillin-resistant Streptococcus pneumoniae isolate 0613 in po dosed mouse systemic infection model; assay type: functional; conditions: isolate 0613, po
# Enterococcus faecalis [21] = assay: Antibacterial activity against vancomycin-sensitive Enterococcus faecalis ATCC 29212 in po dosed mouse systemic infection model; assay type: functional; conditions: ATCC 29212, po
# Staphylococcus aureus [22] = assay: Antibacterial activity against methicillin-sensitive Staphylococcus aureus ATCC 29213 in mouse thigh infection model assessed as reduction of log10 CFU per thigh at 5 mg/kg, po; assay type: functional
# Method in brief: (§2)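 Mouse thigh infection with S. aureus ATCC29213 (MSSA), 10 animals per dosing group. Oral doses were 5, 10, 20, 40 and 80 mg/kg. The read-out was log CFU per thigh after treatment, and the reduction (ΔLogCFU/thigh) was reported.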
# Staphylococcus aureus [23] = assay: Antibacterial activity against methicillin-sensitive Staphylococcus aureus ATCC 29213 in mouse thigh infection model assessed as reduction of log10 CFU per thigh at 10 mg/kg, po; assay type: functional; method in brief: as §2
# Staphylococcus aureus [24] = assay: Antibacterial activity against methicillin-sensitive Staphylococcus aureus ATCC 29213 in mouse thigh infection model assessed as reduction of log10 CFU per thigh at 20 mg/kg, po; assay type: functional; method in brief: as §2
# Rattus norvegicus [25] = assay: Dose normalized Cmax in po dosed rat; assay type: ADME, organism-based; conditions: in vivo
# Canis familiaris = assay: Dose normalized AUC (0 to t) in po dosed dog; assay type: ADME, organism-based, Canis lupus familiaris; conditions: in vivo
# [26] = Tmax in female rat at 5 mg/kg, po; assay type: ADME, organism-based; parameters: dose 5 mg/kg, route oral; conditions: in vivo
# Method in brief: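 Male and female rats received single oral doses of 5, 15 or 45 mg/kg, with 5 mg/kg iv as a reference arm. Tmax was read from the plasma concentration–time profile for each gender.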
# [27] = Cmax in male rat at 15 mg/kg, po; assay type: ADME, organism-based; parameters: dose 15 mg/kg, route oral; conditions: in vivo
# [28] = Cmax in male rat at 45 mg/kg, po; assay type: ADME, organism-based; parameters: dose 45 mg/kg, route oral; conditions: in vivo
# [29] = Half life in male rat at 45 mg/kg, po; assay type: ADME, organism-based; parameters: dose 45 mg/kg, route oral; conditions: in vivo
# [30] = Half life in female rat at 5 mg/kg, iv; assay type: ADME, organism-based; parameters: dose 5 mg/kg, route intravenous; conditions: in vivo
# [31] = AUC (0 to t) in male rat at 15 mg/kg, po; assay type: ADME, organism-based; parameters: dose 15 mg/kg, route oral; conditions: plasma
# Method in brief: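 Rat PK by gender, with single oral doses of 5, 15 and 45 mg/kg and an iv dose of 5 mg/kg. Tmax, Cmax, T1/2 and AUC0−t were reported per gender.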
# Rattus norvegicus [32] = assay: Toxicity in rat assessed as mortality at 20 to 300 mg/kg, po bid administered for 4 weeks measured on day 1 to day 28; assay type: organism-based; parameters: dose 20-300 mg/kg, route oral; conditions: in vivo, 672 h
# Method in brief: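 Rats, 10 per gender per group, given drug orally twice daily at 20, 100 and 200/300 mg/kg/day for 4 weeks, then a 4-week recovery period. The top dose of 200 mg/kg/day was raised to 300 mg/kg/day on day 15. The comparator was dosed the same way at 100 and 200 mg/kg/day. Monitoring covered mortality, body weight, hematology and bone marrow, with blood taken for TK on days 1, 14 and 28.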
structure (smiles),measurement,setting,value
O=C1C=CN(c2c(F)cc(N3C[C@H](CNc4ccon4)OC3=O)c(F)c2F)CC1 [CONTEZOLID],Cmax,[1],12.2 µg/mL
same,AUC(0-inf),[2],141 µg·h/mL
same,half-life,[3],2.7 h
same,AUC(0-t) at 24 h,[4],68.6 µg·h/mL
same,AUC(0-t) at 24 h,[5],72.9 µg·h/mL
same,Activity,Rattus norvegicus [6],37.16%
same,Activity,Rattus norvegicus [7],638.2 ×10⁹ /L
same,Activity,Rattus norvegicus [8],20.48 pg
same,Activity,Rattus norvegicus [9],Toxic
same,AUC at 24 h,[10],626 µg·h/mL
same,Tmax,[11],1.25 h
same,MIC,[12],0.25 mg/L
same,MIC50,[12],0.25 mg/L
same,MIC90,[12],0.5 mg/L
same,MIC50,[13],0.5 mg/L
same,MIC90,[13],0.5 mg/L
same,MIC50,Streptococcus pneumoniae [14],0.5 mg/L
same,MIC90,Streptococcus pneumoniae [14],0.5 mg/L
same,MIC50,Streptococcus mitis,0.5 mg/L
same,MIC90,Streptococcus mitis,1 mg/L
same,MIC,Staphylococcus aureus [15],1 mg/L
same,MIC,Staphylococcus aureus [16],2 mg/L
same,MIC,Streptococcus pneumoniae [17],2 mg/L
same,MIC,Enterococcus faecalis [18],1 mg/L
same,Activity,Rattus norvegicus [19],5000 mg/kg
same,ED50,Streptococcus pneumoniae [20],10.5 mg/kg
same,ED50,Enterococcus faecalis [21],14.1 mg/kg
same,deltalog10CFU,Staphylococcus aureus [22],0.95
same,deltalog10CFU,Staphylococcus aureus [23],3.29
same,deltalog10CFU,Staphylococcus aureus [24],3.33
same,Cmax/dose,Rattus norvegicus [25],1065 ng/mL/(mg/kg)
same,AUCt/dose,Canis familiaris,1664 ng·h/mL/mg/kg
same,Tmax,[26],0.67 h
same,Cmax,[27],10.7 µg/mL
same,Cmax,[28],27.8 µg/mL
same,half-life,[29],1.07 h
same,half-life,[30],1.51 h
same,AUC(0-t),[31],34.3 µg·h/mL
same,Activity,Rattus norvegicus [32],Non-toxic
